Hits are enriched below; roughly 1.4% of the tested compounds scored in any of these assays.
MsrA inh: inhibits bovine methionine sulfoxide reductase A; hit rate 0.75% among 360,000; purified bovine MsrA, absorbance read-out; AID 651718; inhibition, % at 15.5 µM; in the data active means inhibition above about 4.5%;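 further: 0% = vehicle wells with enzyme and 100% = reference inhibitor wells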
ARFGAP1 inh: inhibits rat ARF GTPase activating protein 1; Q62848; Arfgap1-stimulated ARF1 GTP hydrolysis, GDP FP detection; inhibition, % at 16.5 µM; hit rate 0.26% among 360,000; AID 651572;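 active means inhibition above a per-plate limit, mean inhibition of low control wells plus 3 SD, cut at about 25% in these data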;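 further: 0% = DMSO wells with enzyme and 100% = wells lacking Arfgap1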
Target sequence (Q62848 1-136 limits assumed): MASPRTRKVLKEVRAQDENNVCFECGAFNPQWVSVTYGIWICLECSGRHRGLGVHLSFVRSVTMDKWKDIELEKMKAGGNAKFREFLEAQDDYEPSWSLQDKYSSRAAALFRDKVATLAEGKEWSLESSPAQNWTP
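Assay system: Rat Arfgap1 GAP domain (His6, aa 1-136), purified enzyme | Buffer or medium: HEPES 25 mM pH 7.5, NaCl 150 mM, MgCl2, DTT | Schedule: GTP hydrolysis reaction 2 h at 25 °C | Signal: FP of antibody-bound GDP Alexa 633 tracer, ex 620/em 688 nm | Measure: Percent inhibition of Arfgap1-stimulated GTP hydrolysis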
ASAP1 GAP inh: ASAP1 ArfGAP inhibition; Q9ULH1; ASAP1-stimulated ARF1 GTP hydrolysis, GDP FP detection; inhibition, % at 16.5 µM; hit rate 0.19% among 360,000; AID 624377; in the data active means inhibition above about 25%;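 further: 0% = vehicle with enzyme and substrate and 100% = no enzyme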
Target sequence (Q9ULH1 325-724 limits assumed): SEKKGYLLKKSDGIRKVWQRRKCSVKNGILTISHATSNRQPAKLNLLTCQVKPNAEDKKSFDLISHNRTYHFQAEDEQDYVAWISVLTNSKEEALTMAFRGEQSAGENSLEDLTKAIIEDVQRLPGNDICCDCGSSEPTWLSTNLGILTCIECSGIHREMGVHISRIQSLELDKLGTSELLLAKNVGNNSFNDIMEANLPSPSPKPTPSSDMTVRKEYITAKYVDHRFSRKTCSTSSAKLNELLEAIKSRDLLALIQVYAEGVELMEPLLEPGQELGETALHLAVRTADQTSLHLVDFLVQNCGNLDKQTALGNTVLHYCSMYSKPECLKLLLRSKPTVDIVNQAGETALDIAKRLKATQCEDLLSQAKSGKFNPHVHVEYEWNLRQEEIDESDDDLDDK
MsrA act: bovine methionine sulfoxide reductase A activation; activation, % at 10.6 µM; AID 602163; hit rate 0.3% among 360,000; purified bovine MsrA, absorbance read-out; in the data active means activation above about 7.5%;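 further: 0% = vehicle and 100% = reference activator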
ARFGAP1 inh conf: rat ARFGAP1 inhibition, confirmed; shares compounds with ARFGAP1 inh; ARFGAP1-stimulated ARF1 GTP hydrolysis, GDP tracer FP; inhibition, % at 16.5 µM; hit rate 30% among 890; AID 651608;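 active means average inhibition over triplicates above the hit cutoff set in the earlier primary screen, cut at about 25% in these data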;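 further: 0% = Arfgap1 plus ARF1-GTP with DMSO and 100% = wells lacking Arfgap1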
* marks the source's active call; other numbers are inactive results; . = no result shown.

SMILES	MsrA inh	ARFGAP1 inh	ASAP1 GAP inh	MsrA act	ARFGAP1 inh conf
Cc1ccc2c(c1)C(=NC1CCCCC1)c1cc3ccccc3nc1-2	0	5	-2	1	.
COc1ccc(-n2c(=O)c3c4c(sc3n(CC(=O)Nc3cc(C)[nH]n3)c2=O)CCCC4)c(OC)c1	0	33*	10	-8	33*
O=C(Nc1ccc(F)c(Cl)c1)c1ccc2sc([C@H]3C[C@H](O)[C@@H](CO)O3)nc2c1	1	25*	13	-1	5
Cc1ccc(NC(=O)c2cnccn2)nc1	2	-4	0	-3	.
COCC(=O)NCc1ccc2c(c1)cc(C)n2C	0	-7	13	-8	.
COc1ccccc1CNC(=O)C(C)Sc1ccsc1[N+](=O)[O-] (configuration not stated)	2	-17	-8	-4	.
O=S(=O)(Nc1ccc(N2CCCCC2)cc1)c1ccc(F)c(F)c1	0	1	0	-2	.
O=C(/C=C/c1ccc(Cl)cc1)NC(=S)Nc1ccc(NC(=O)c2ccco2)cc1	0	86*	22	-8	110*
Nc1ccc2cc3[nH]c4cc(N)ccc4c3nc2c1	0	46*	11	-1	73*
CCOC(=O)Cc1csc(NC(=O)Cc2ccccc2)n1	1	-3	-1	-7	.
CC1Cc2ccccc2N1C(=O)CN1CCC(n2nnc3cc(C(F)(F)F)ccc32)CC1 (configuration not stated)	1	28*	4	-4	8
O=C(Cc1c[nH]c2ccccc12)Nc1ccc(Nc2cccnc2)c(-c2ccc(OC(F)(F)F)cc2)c1	1	27*	4	.	10
CN(C(=O)c1ccc(NC(=O)C2CCN(C(=O)OC(C)(C)C)CC2)cc1)C1CC1	-1	25*	11	-3	1
O=C1CCCN1CCCN=c1c([N+](=O)[O-])nn(-c2ccc(Cl)cc2)n1O	1	4	7	-2	.
Cc1cccnc1Nc1nc(-c2ccc(O)cc2O)cs1	0	34*	21	-2	18
Cc1cccc(C)c1NC(=O)N1CCC(n2cnc3ccccc32)CC1	-1	-3	-5	-3	.
Cc1ccc(C2C(C#N)=C(N)Oc3cc4c(cc32)OCO4)cc1 (configuration not stated)	0	25*	4	-3	5
O=C(Cc1c[nH]c2ccccc12)Nc1ccc(Nc2cccnc2)c(-c2cc(F)cc(F)c2)c1	0	25*	5	.	20
CN(Cc1ccccc1)C(=O)CSc1cc(=O)n(C)c2ccccc12	1	4	12	-5	.
COc1ccc(-c2nc(C(=O)NCCCN3CCOCC3)cc3c2[nH]c2ccccc23)cc1OC	1	28*	17	1	14
Cc1cc(C)nc(Nc2ccc(N3CCOCC3)cc2)n1	0	-1	2	-15	.
COc1cccc(/C=N/NC(=O)c2cc3c(OC)cccc3[nH]2)c1O	1	6	-9	-3	.
CC(=O)O[C@H]1C=C[C@@H](NC(=O)OC(C)(C)C)C1	0	-2	-1	.	.
CN(C)c1ccc(/C=N/NS(=O)(=O)c2ccc(Br)cc2)cc1	2	-10	-2	-10	.
O=C(OCC(=O)N1CCC(c2ccccc2)=N1)c1ccc([N+](=O)[O-])s1	1	-16	0	-3	.
SMILES	MsrA inh	ARFGAP1 inh	ASAP1 GAP inh	MsrA act	ARFGAP1 inh conf
N#C/C(=C\c1ccc(Oc2ccc(C(F)(F)F)cc2[N+](=O)[O-])cc1)c1nc2ccccc2[nH]1	2	25*	15	3	10
COCCCNc1nc2ccccc2nc1NS(=O)(=O)c1ccc(OC)cc1	3	-3	7	0	.
COc1ccc(C(=O)N[C@H](C(=O)Nc2ccc(S(=O)(=O)N3CCOCC3)cc2)C(C)C)cc1	1	25*	8	-3	3
COc1ccc(C(=O)Nc2cc(C)nn2-c2cccc(F)c2)cc1OC	0	0	-4	-3	.
CC(C)c1cccc(C(C)C)c1NC(=O)OC1CCCCC1	-1	28*	-11	-1	4
C[C@H]1CN([C@@H](C)CO)C(=O)CCCn2nncc2CO[C@@H]1CN(C)S(=O)(=O)c1cn(C)cn1	1	0	8	-6	.
O=C(CN(c1ccc(F)cc1)S(=O)(=O)c1ccc2c(c1)OCCO2)Nc1ccc2c(c1)OCO2	-1	27*	14	-4	3
C#C[C@]1(O)CCC2C3CCC4=Cc5oncc5CC4(C)C3CCC21C (some centres not stated)	-1	0	2	-5	.
O=C(NCc1ccc(Cl)cc1)C(=O)NCC(c1ccco1)N1CCOCC1 (configuration not stated)	0	30*	6	0	3
Cc1cc(NS(=O)(=O)c2ccc(NC(=S)NC(=O)c3cccc(S(=O)(=O)N(C)C)c3)cc2)no1	0	29*	15	-3	38*
O=C(N/N=C/c1sc(=O)n(Cc2ccc(Br)cc2)c1Cl)c1ccco1	1	39*	23	-4	54*
CCOc1ncccc1C(=O)OCC(=O)N(CC(C)C)C1CCS(=O)(=O)C1 (configuration not stated)	0	-9	13	-4	.
CC[C@H](CO)Oc1cc(NCc2cccc(N)c2)c2ncn(C(C)C)c2c1	-1	27*	3	0	3
C[C@H](CO)N1C[C@H](C)[C@@H](CN(C)S(=O)(=O)c2cccs2)Oc2ccc(NC(=O)Nc3ccc(C(F)(F)F)cc3)cc2C1=O	0	1	13	0	.
CCCCCCCNC(=O)C1(CC2CC(c3cccc(Br)c3)=NO2)CCN(C(=O)OC(C)(C)C)CC1 (configuration not stated)	0	36*	5	3	1
CCCOc1ccc(C(=O)N/N=C/c2c[nH]c3ccc(Br)cc23)cc1	2	25*	11	-9	14
CCOC(=O)C1=C(CCc2ccccc2)NC(=O)NC1c1cccc([N+](=O)[O-])c1 (configuration not stated)	1	4	6	1	.
Nc1cc2[nH]c(=O)c3ccccc3c2cc1[N+](=O)[O-]	0	28*	-13	-3	20
CNc1nc(-c2c[nH]c3ccccc23)cs1	0	31*	10	-1	1
Cc1ccc(S(=O)(=O)N/N=C\c2cn(CC(N)=O)c3ccccc23)cc1	1	30*	0	0	-7
Cc1ccccc1Nc1c([N+](=O)[O-])cncc1[N+](=O)[O-]	2	27*	2	-7	1
CCCc1cc(=O)[nH]c(SC(C)C(=O)N2c3ccccc3CC2C)n1 (configuration not stated)	0	1	7	0	.
Nc1c2ccccc2nc2ccccc12	0	-4	5	-3	.
CC1(C(=O)NS(=O)(=O)c2ccccc2)CCN1C(=O)CCc1ccc(Cl)cc1Cl (configuration not stated)	2	-13	-1	0	.

Screening data deposited in PubChem by The Scripps Research Institute Molecular Screening Center.
